Assay outcomes (PubChem BioAssay)
Wee1 stabilizer: inhibitors of human Wee1 degradation. HeLa Luc-Wee1K328M stability, luciferase luminescence; 100% = proteasome inhibitor MG132 effect. reporter increase, % at 5 µM. 220,000 compounds, 1.2% hits. AID 1321;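 active = activation above the mean of all tested compounds plus 3 SD, set per screening run, cut at about 8.8% in these data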;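 note: cells exposed to compound for 20 h before luminescence read; 0% = DMSO alone and 100% = MG132 at 30 µM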
Mdm2 ligase inh: Mdm2 E3 ligase (human) inhibition; Q00987; 210,000 compounds, 0.11% hits; signal enhancement, % at 5 µM; cell-based MDM2 ubiquitination luciferase reporter, 2 h; 0 = plate control, 100 = twice control, blank-subtracted;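 active = signal enhancement of 30% or more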;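 note: luminescence tracks abundance of the self-degrading MDM2-luciferase fusion protein; higher signal means inhibition of MDM2 E3 ligase activity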
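Timing – 2 h compound exposure at 37 °C · Assay system – mammalian cells stably expressing self-ubiquitinating, self-degrading MDM2 E3–luciferase fusion · Amount – 2000 cells seeded into each well · Measure – % luminescence enhancement versus blank-corrected plate control mean · Measured by – SteadyLite luminescence, 15 min reagent step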
p97 inhibitor: blocks human p97 ATPase activity. 220,000 compounds, 0.42% hits. recombinant p97 ATPase, Kinase-Glo ATP luminescence, 3 h. P55072. inhibition, % at 8 µM. AID 1481; in the data active = inhibition above about 15%;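 note: 0% = DMSO vehicle and 100% = wells lacking enzyme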
Target sequence (P55072 whole entry, looked up): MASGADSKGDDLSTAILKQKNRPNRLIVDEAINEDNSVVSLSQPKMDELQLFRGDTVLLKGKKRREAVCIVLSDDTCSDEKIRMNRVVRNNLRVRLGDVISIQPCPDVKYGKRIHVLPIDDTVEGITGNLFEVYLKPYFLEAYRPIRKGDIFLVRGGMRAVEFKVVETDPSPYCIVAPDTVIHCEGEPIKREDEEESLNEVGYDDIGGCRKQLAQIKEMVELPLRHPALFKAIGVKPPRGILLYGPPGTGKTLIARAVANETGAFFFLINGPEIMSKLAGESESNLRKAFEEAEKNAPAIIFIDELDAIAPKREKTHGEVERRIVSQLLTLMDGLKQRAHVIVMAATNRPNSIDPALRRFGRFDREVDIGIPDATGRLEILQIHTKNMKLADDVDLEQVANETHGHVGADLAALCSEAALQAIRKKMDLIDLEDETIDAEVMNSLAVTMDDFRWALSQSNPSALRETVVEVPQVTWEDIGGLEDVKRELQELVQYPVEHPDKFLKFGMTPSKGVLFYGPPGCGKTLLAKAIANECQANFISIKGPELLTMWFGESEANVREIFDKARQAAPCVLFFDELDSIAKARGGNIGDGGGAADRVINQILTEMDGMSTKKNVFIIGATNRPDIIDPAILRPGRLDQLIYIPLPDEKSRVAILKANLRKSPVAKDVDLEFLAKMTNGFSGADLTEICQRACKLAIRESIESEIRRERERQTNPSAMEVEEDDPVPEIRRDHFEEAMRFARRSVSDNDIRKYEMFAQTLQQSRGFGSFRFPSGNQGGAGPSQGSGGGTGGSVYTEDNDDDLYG
NF-kB expr up: NF-kB expression increase, human neuronal cells; NF-kB reporter expression; active compounds read high; fold change at 12.5 µM; 190,000 compounds, 1.6% hits; AID 1239; in the data active = fold change above about 3.3
APP 5'UTR act: activates APP 5'UTR luciferase reporter; SH-SY5Y APP 5'UTR luciferase reporter, luminescence; zero percent = DMSO vehicle wells; activation, % at 2 µM; 190,000 compounds, 1% hits; AID 1276;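 active = activation above a set limit, based on mean plus 3 SD of controls, cut at about 140% in these data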
STAT1 act: STAT1 signaling activation; NIH 3T3 STAT1-luciferase reporter, IFN-gamma, luminescence; 100% = IFN-gamma alone, no compound; activation (% of control), % at 5.5 µM; 200,000 compounds, 2.6% hits;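 active = activation above the screen-wide mean activation plus 3 SD, cut at about 130% in these data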;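 note: raw ratio to IFN-gamma control signal so 100% means no change and 0% no light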
Wee1 stab conf: human Wee1 degradation inhibition, confirmation; shares compounds with Wee1 stabilizer; activation, % at 5 µM; HeLa Luc-Wee1K328M degradation, luminescence; vehicle 0%, proteasome-blocked wells 100%; AID 1410; 1,100 compounds, 4% hits; in the data active = activation above about 8.9%
Starred values were filed as active, the others as inactive; . = no result given. Only some compounds are listed: those with a hit (about 4.6% of all), similar ones and a draw of the others.

SMILES | Wee1 stabilizer | Mdm2 ligase inh | p97 inhibitor | NF-kB expr up | APP 5'UTR act | STAT1 act | Wee1 stab conf
COc1ccc(-c2n[nH]c(=S)n2/N=C/C=C/c2ccccc2OC)cc1 | 11* | -10 | 3 | 1 | 10 | 100 | 7
O=C(N/N=C/c1cc(Br)c(O)c(Br)c1)c1cccc(C(F)(F)F)c1 | 12* | -2 | 4 | 1.1 | -2 | 104 | 2
C/C(=N\NC(=O)c1ccccc1)c1ccc(NC(=O)c2cccs2)cc1 | 13* | -13 | -7 | 1.3 | 79 | 136* | 1
O=c1c2ccccc2[nH]c2ccccc12 | 4 | -1 | 7 | 1.2 | 17 | 98 | .
CCC1=NN(S(=O)(=O)c2ccc(C)cc2)C(O)(C(F)(F)F)C1 (centres undefined) | 2 | -2 | -3 | 1.2 | 8 | 99 | .
C(=N\Nc1nc2ccccc2s1)/c1cccs1 | 14* | -12 | -7 | 7.1* | 212* | 146* | 5
CC(=O)NC(=S)Nc1ccccc1N1CCN(C(=O)c2ccccc2)CC1 | -3 | -13 | 1 | 0.9 | -2 | 97 | .
COCCNC(=O)c1ccc(-n2c(SCc3ccncc3)nc3ccccc3c2=O)cc1 | -1 | -6 | 1 | 1.2 | 16 | 94 | .
Cc1ccc2c(CSc3nnc(C4CC4)n3N)cc(=O)oc2c1C | 12* | -7 | 0 | 1.3 | 22 | 102 | 2
NS(=O)(=O)c1ccc(NC(=O)C(=O)NCCC(=O)O)cc1 | -1 | -13 | 0 | . | . | . | .
O=C(NNC(=S)NCCc1ccccc1)c1ccc(Br)s1 | 1 | -5 | 5 | 1.1 | 3 | 102 | .
O=C(CCc1nc2ccccc2s1)OCc1ccccc1F | 2 | -10 | -2 | 1.3 | -1 | 102 | .
CC(C)NC(=O)NC(=O)COC(=O)c1ncc(Cl)c(Cl)c1Cl | -1 | -3 | 3 | 1.1 | 6 | 100 | .
CC(=O)c1ccc(N=Nc2ccc(C)cc2)cc1 | 24* | -53 | 1 | 4.8* | 283* | 70 | -4
O=C(CCc1nnc(CCCCc2ccccc2)o1)N1CCC(N2CCCC2)CC1 | 0 | 3 | 1 | 1.1 | 20 | 99 | .
Cn1c(SCc2cccc([N+](=O)[O-])c2)nc2c(c1=O)SCC2 | 3 | -5 | 5 | 0.54 | 5 | 77 | .
Cc1ccccc1NC(=S)Nc1ccc2[nH]c(=O)[nH]c2c1 | 1 | -7 | 9 | . | . | . | .
Cc1ccc(C(=O)CC(C(=O)O)P(=O)(c2ccccc2)c2ccccc2)cc1 (centres undefined) | 14* | 2 | 9 | 1.1 | 12 | 106 | 1
CCOC(=O)C1(CCCc2ccccc2)CCN(C(=O)Cc2nonc2C)CC1 | 5 | -8 | -4 | . | 8 | 94 | .
Nc1nnc(-c2cccc([N+](=O)[O-])c2)o1 | 11* | -13 | -4 | . | . | . | 2
O=C(CSc1ccc(F)cc1)NC1CCCCC1 | 12* | -17 | 2 | 2 | 36 | 123 | 2
COc1ccccc1NS(=O)(=O)c1cccc(NC(=O)Nc2ccccc2)c1 | 5 | -2 | 4 | 1.1 | -12 | 97 | .
O=C(c1cc2cc([N+](=O)[O-])ccc2s1)N1CCOCC1 | 0 | -10 | 2 | 1.1 | -19 | 101 | .
Cc1cc2nc(/C=C/c3nc4cc(C)c(C)cc4[nH]3)[nH]c2cc1C | -2 | -14 | 12 | . | . | . | .
O=C(CC(=O)c1ccccc1O)c1cccc(F)c1 | 11* | -12 | -2 | 1.3 | 26 | 107 | 4
SMILES | Wee1 stabilizer | Mdm2 ligase inh | p97 inhibitor | NF-kB expr up | APP 5'UTR act | STAT1 act | Wee1 stab conf
C/C(=N/O)c1ccc2c(c1)OCCOCCOc1cc(/C(C)=N/O)ccc1OCCOCCO2 | 0 | -15 | 4 | 0.91 | 0 | 98 | .
COc1ccc(S(=O)(=O)NC(CC(=O)NCCc2ccc(OC)c(OC)c2)C(C)C)cc1 (centres undefined) | -1 | -8 | -3 | 1.3 | 4 | 97 | .
CCOC(=O)CC(NC(=O)Cn1nnc(-c2ccccc2C)n1)c1ccc(OC)cc1 (centres undefined) | 12* | -6 | 5 | 0.82 | 16 | 95 | 2
CCN=C(NCC)SC1CC(=O)N(c2ccc(OCC)cc2)C1=O (centres undefined) | 16* | -7 | -1 | 1.1 | 4 | 108 | 6
Cc1nn2cc(-c3ccc(Cl)cc3)nc2s1 | 14* | -27 | -2 | 8* | 158* | 118 | 0
CC1(C)C(=O)NCCN1C(=O)CCCC(=O)O | 12* | 13 | 8 | 0.99 | 3 | 101 | 2
CC(C)Oc1ccc(C(=O)Nc2ccc(C(F)(F)F)n(C)c2=O)cc1 | 1 | -10 | 4 | 1.6 | 7 | 100 | .
CN(Cc1cc2ccccc2[nH]c1=O)S(C)(=O)=O | 13* | -2 | 4 | 1.4 | 18 | 108 | -1
CCOc1ccccc1C(=O)N[C@H](C(=O)Nc1cc(S(=O)(=O)N(C)C)ccc1OC)C(C)C | 0 | 2 | 7 | 0.91 | 10 | 101 | .
CCN(C(=O)CSc1nnc(C)n1Cc1ccccc1)C1CCS(=O)(=O)C1 (centres undefined) | 13* | -19 | -3 | 1.3 | -1 | 95 | 0
COc1ccc(NC(=O)CCN2C(=O)C3C4CCC(C4)C3C2=O)cc1 (centres undefined) | 12* | -9 | -6 | 1.6 | 5 | 104 | 3
CC1(N(O)/C=C2\C=CC=CC2=O)CCCCC1=O (centres undefined) | -4 | -1 | 2 | . | . | . | .
CCN1C/C(=N\S(=O)(=O)/N=C2\CN(CC)C(=O)N2CC)N(CC)C1=O | 2 | -7 | -5 | . | . | . | .
CCOC(=O)CSc1nnc(CNC(=O)c2ccccc2OC)n1-c1ccc(OC)cc1 | 12* | -4 | -2 | 0.93 | -2 | 100 | -4
C(=C\c1nnc2c3ccccc3ncn12)/c1ccccc1 | 12* | -34 | 2 | 3.2 | -73 | 148* | 8
O=C(CSc1nnc(-c2ccccc2F)n1C1CC1)Nc1cccnc1Cl | 7 | -3 | 1 | 1 | 20 | 103 | .
CCOc1cc(-c2nc(-c3ccccc3OC)no2)cc(OCC)c1OCC | 14* | -3 | 0 | 0.82 | 30 | 97 | 0
CCOc1cc2c(cc1OCC)C(c1ccccc1)N(c1ccccc1)C(=O)C2 (centres undefined) | -2 | -5 | 1 | 0.88 | 17 | 94 | .
Cc1nnc(NC(=O)c2ccc3ccccc3n2)s1 | 14* | -5 | -1 | 2.1 | 40 | 138* | 6
O=C(Cn1cnc2ccccc2c1=O)N1CCOCC1 | 5 | . | 2 | 1.6 | -50 | 102 | .
CCOC(=O)c1cccc(N/C=C/C(=O)c2ccc(OC)c(OC)c2)c1 | 3 | 13 | -2 | 0.88 | 130 | 116 | .
